Results published in ChEMBL document CHEMBL1154723, “Identification and characterisation of new inhibitors for the human hematopoietic prostaglandin D2 synthase” (Eur J Med Chem, 2010).

Assays:
[1] = target: T1, Hematopoietic prostaglandin D synthase (Homo sapiens, UniProt O60760); assay: Inhibition of human H-PGDS expressed in Escherichia coli BL21 assessed as rate of glutathione-chloro-dinitro benzene conjugation at 50 uM
Procedure, shortened: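 GSH–CDNB conjugation by E. coli BL21 DE3-expressed, GSH-affinity purified human H-PGDS (2.5 ng/ml). Buffer was 0.1 M Tris HCl pH 8.0 with 2 mM MgCl2, 1 mM CDNB, 2 mM GSH and 10% ethanol. Read at A340 nm over 10 min at 25 C. Percent inhibition at 50 uM inhibitor, mean ± SD of triplicates.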

[2] = target: T1, Hematopoietic prostaglandin D synthase; assay: Inhibition of human H-PGDS expressed in Escherichia coli BL21 assessed as rate of glutathione-chloro-dinitro benzene conjugation
Procedure, shortened: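 Recombinant human H-PGDS from E. coli BL21 DE3 (pET17b, uninduced), GSH-affinity purified. Reaction: 0.1 M Tris HCl pH 8.0, 2 mM MgCl2, 1 mM CDNB, 2 mM GSH, 2.5 ng/ml enzyme, 10% (v/v) ethanol. Conjugate formation followed at A340 nm over 10 min, 25 C. Eight inhibitor concentrations bracketing IC50, background-corrected for solvent. Nonlinear regression, triplicates, mean ± SEM.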

T1 sequence (O60760 whole entry): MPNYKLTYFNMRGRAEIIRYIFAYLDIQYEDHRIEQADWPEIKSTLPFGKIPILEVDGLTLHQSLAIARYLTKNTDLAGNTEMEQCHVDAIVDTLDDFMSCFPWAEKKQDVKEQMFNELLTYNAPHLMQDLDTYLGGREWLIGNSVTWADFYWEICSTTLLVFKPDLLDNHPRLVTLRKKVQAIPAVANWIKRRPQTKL

| Structure (SMILES) | inhibition [1] [%] | IC50 [2] [µM] |
| --- | --- | --- |
| O=C(O)CCn1c2c(c3ccccc31)C[C@H](NS(=O)(=O)c1ccc(F)cc1)CC2 | 0 |  |
| COC(=O)Nc1nc2cc(C(=O)c3cccs3)ccc2[nH]1 | 42.6 |  |
| Nc1c(S(=O)(=O)O)cc(Nc2ccc(Nc3nc(Cl)nc(Nc4ccccc4S(=O)(=O)O)n3)c(S(=O)(=O)O)c2)c2c1C(=O)c1ccccc1C2=O [CIBACRON BLUE] | 100 | 0.2 |
| O=C(O)c1ccc2ccccc2c1Br | 5.1 |  |
| O=C(O)COc1ccc(C(=O)c2cccs2)c(Cl)c1Cl | 0 |  |
| COc1ccc2c(c1)c(CC(=O)O)c(C)n2C(=O)c1ccc(Cl)cc1 | 0 |  |
| O=C(O)CCCCCC[C@H]1C(=O)NC(=O)N1CCC(O)C1CCCCC1 (stereo not given in full) | 17 |  |
| O=C1OC(c2ccc(O)c(S(=O)(=O)O)c2)(c2ccc(O)c(S(=O)(=O)O)c2)c2c(Br)c(Br)c(Br)c(Br)c21 [SULFOBROMOPHTHALEIN] | 66.9 | 27 |
| CC1(C)Cc2c(-c3ccccc3)c(-c3ccc(Cl)cc3)c(CC(=O)O)n2C1 | 0 |  |
| COC(=O)Nc1nc2cc([S+]([O-])c3ccccc3)ccc2[nH]1 (stereo not given) | 0 |  |
| O=C(O)c1cc(/N=N/c2ccc(S(=O)(=O)Nc3ccccn3)cc2)ccc1O | 0 |  |

The next lines start with the values.

| inhibition [1] [%] | IC50 [2] [µM] | Structure (SMILES) |
| --- | --- | --- |
| 41.8 | 105 | COc1ccc(C(=O)c2cccs2)cc1 |
|  | > 300 | COC(=O)Nc1nc2ccc([S+]([O-])c3ccccc3)cc2[nH]1 (stereo not given) [OXFENDAZOLE] |
| 0 |  | O=C(O)Cc1ccccc1Nc1c(Cl)cccc1Cl |
| 0 |  | Cc1cc(CC(=O)O)n(C)c1C(=O)c1ccc(Cl)cc1 |
| 8.6 |  | O=C(Nc1ccccc1)Nc1cccc(C(=O)O)c1 |
| 78.2 | 9.2 | O=C(c1ccccc1)c1cccs1 |
| 100 | 1.8 | c1ccc(C(OC2CCN(CCCc3nnn[nH]3)CC2)c2ccccc2)cc1 |
| 25.3 | 122 | C=C(CC)C(=O)c1ccc(OCC(=O)O)c(Cl)c1Cl [ETHACRYNIC ACID] |
